Source: ChEMBL document CHEMBL4038265, “Antiprotozoal Activity-Based Profiling of a Dichloromethane Extract from Anthemis nobilis Flowers” (J Nat Prod, 2017)

Experiments:
[1] = Selectivity index, ratio of IC50 for rat L6 cells to IC50 for bloodstream form of Trypanosoma brucei rhodesiense STIB900; assay type: toxicity; settings: read-out: Ratio IC50
[2] = tested on: L6; assay: Cytotoxicity against rat L6 cells after 72 hrs by Alamar Blue assay; assay type: cell-based; settings: L6, 72 h
Outline: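 Rat L6 cytotoxicity IC50 values (μM) are averages of three independent assays.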

[3] = tested on: Trypanosoma brucei rhodesiense; assay: Antiprotozoal activity against bloodstream form of Trypanosoma brucei rhodesiense STIB900 after 72 hrs by Alamar Blue assay; assay type: functional; settings: STIB900, 72 h
[4] = Selectivity index, ratio of IC50 for rat L6 cells to IC50 for Trypanosoma cruzi Tulahuen C4; assay type: toxicity; settings: read-out: Ratio IC50
[5] = tested on: Leishmania donovani; assay: Antiprotozoal activity against amastigote form of Leishmania donovani MHOM/ET/67/L82 after 72 hrs by Alamar Blue assay; assay type: functional; settings: MHOM/ET/67/L82, 72 h
[6] = Selectivity index, ratio of IC50 for rat L6 cells to IC50 for amastigote form of Leishmania donovani MHOM/ET/67/L82; assay type: toxicity; settings: read-out: Ratio IC50
[7] = tested on: Plasmodium falciparum; assay: Antiprotozoal activity against erythrocytic stage of Plasmodium falciparum NF54 after 48 hrs by [3H]- hypoxanthine incorporation assay; assay type: functional
[8] = tested on: Trypanosoma cruzi; assay: Antiprotozoal activity against Trypanosoma cruzi Tulahuen C4 infected in rat L6 cells after 96 hrs by beta-galactosidase reporter gene assay; assay type: functional, cell-based; settings: Tulahuen C4, L6, 96 h
[9] = Selectivity index, ratio of IC50 for rat L6 cells to IC50 for erythrocytic stage of Plasmodium falciparum NF54; assay type: toxicity; settings: read-out: Ratio IC50

| SMILES | selectivity ratio [1] | IC50 [2] | IC50 [3] | selectivity ratio [4] | IC50 [5] | selectivity ratio [6] | IC50 [7] | IC50 [8] | selectivity ratio [9] |
| --- | --- | --- | --- | --- | --- | --- | --- | --- | --- |
| C=C(C[C@H](OC(=O)/C(C)=C\C)[C@@H]1C(=C)C(=O)O[C@H]1/C=C(\C)C=O)C(C)=O | 4.3 | 1.8 µM | 0.42 µM | 0.3 | 0.38 µM | 4.7 | 2 µM | 5 µM | 0.9 |
| C=C1C(=O)O[C@H]2/C=C(/C)[C@@H](O)C[C@H](O)C(=C)C[C@H](OC(=O)/C(C)=C\C)[C@@H]12 | 8.3 | 5.1 µM | 0.61 µM | 0.2 | 13.2 µM | 0.4 | 7.8 µM | 29.3 µM | 0.6 |
| C=C1C[C@H](OC(=O)/C(C)=C\C)[C@H]2C(=C)C(=O)O[C@H]2/C=C(/C)[C@@H](O)CC1=O | 3.9 | 1.5 µM | 0.4 µM | 0.5 | 0.5 µM | 3.1 | 1.9 µM | 2.8 µM | 0.8 |
| C=C1C(=O)O[C@H]2/C=C(/C)[C@@H](O)C[C@@H](O)/C(C)=C\[C@H](OC(=O)/C(C)=C\C)[C@@H]12 | 3.9 | 5.3 µM | 1.4 µM | 0.2 | 8.4 µM | 0.6 | 9.6 µM | 26.1 µM | 0.5 |
| C=C1C(=O)O[C@H]2/C=C(/C)[C@@H](O)C/C=C(\C=O)C[C@H](OC(=O)/C(C)=C\C)[C@@H]12 | 3.9 | 1.8 µM | 0.4 µM | 0.2 | 1.6 µM | 1.1 | 1.9 µM | 9.8 µM | 0.9 |
| C=C1C(=O)O[C@H]2/C=C(/C)[C@@H](O)C[C@H](O)C(=C)C[C@H](OC(=O)/C(C)=C/C)[C@@H]12 | 14.1 | 5.1 µM | 0.36 µM | 0.2 | 5.3 µM | 1 | 6.2 µM | 26.7 µM | 0.8 |
| C=C1C(=O)O[C@@H]2/C=C(/C)[C@@H]3C[C@H](O)[C@@](CO)(C[C@H](OC(=O)/C(C)=C\C)[C@@H]12)O3 | 63.1 | 5.1 µM | 0.08 µM | 0.1 | 9.8 µM | 0.5 | 4.7 µM | 37.3 µM | 1.1 |
| C=C(C)C(=O)O[C@H]1C/C(C)=C/C[C@H](O)/C(C)=C\[C@@H]2OC(=O)C(=C)[C@@H]21 | 6.1 | 28.2 µM | 4.6 µM | 6.1 | – | – | – | 4.2 µM | – |
| C=C1C(=O)O[C@H]2/C=C(/C)[C@@H](O)C[C@@H]3O[C@]3(C)C[C@H](OC(=O)/C(C)=C/C)[C@@H]12 | 4.5 | 5.3 µM | 1.2 µM | 0.7 | 2.7 µM | 1.9 | 3 µM | 7.3 µM | 1.8 |
| C=C1C(=O)O[C@H]2/C=C(/C)[C@H](O)C[C@H](O)C(=C)C[C@H](OC(=O)/C(C)=C\C)[C@@H]12 | 8.3 | 7.3 µM | 0.88 µM | 0.2 | 23 µM | 0.3 | 7.9 µM | 31.1 µM | 0.9 |
| C=C1C(=O)O[C@H]2[C@H]1[C@@H](OC(=O)/C(C)=C\C)CC(=C)[C@@H]1C=C[C@@](C)(O)[C@H]21 | 4.4 | 5.8 µM | 1.3 µM | 0.6 | 0.8 µM | 7.2 | 8.5 µM | 10.9 µM | 0.68 |
| C=C1C(=O)O[C@@H](/C=C(\C)C=O)[C@@H]1[C@H](/C=C(/C)C(C)=O)OC(=O)/C(C)=C\C | 4.3 | 5.2 µM | 1.2 µM | 0.5 | 0.5 µM | 11.2 | 2.2 µM | 11.3 µM | 2.3 |
| C=C1C(=O)O[C@H]2/C=C(/C)[C@@H](O)C/C=C(\C)C[C@H](OC(=O)/C(C)=C\C)[C@@H]12 | 2.4 | 4.9 µM | 2.1 µM | 0.4 | 2.7 µM | 1.8 | 3.1 µM | 11.3 µM | 1.6 |
| O=C(Cn1ccnc1[N+](=O)[O-])NCc1ccccc1 [BENZNIDAZOLE] | – | – | – | – | – | – | – | 2 µM | – |
| CCCCCCCCCCCCCCCCOP(=O)([O-])OCC[N+](C)(C)C [MILTEFOSINE] | – | – | – | – | 0.13 µM | – | – | – | – |
| COc1cc([C@@H]2c3cc4c(cc3[C@H](O)[C@H]3COC(=O)[C@H]23)OCO4)cc(OC)c1OC [PODOFILOX] | – | 0.016 µM | – | – | – | – | – | – | – |
